Active and inactive are the calls of the source. The calls are words filed in the database; no cut-off is given here. Residues, ends and D or L forms follow the SMILES beside them. *: point of attachment. Benzoyl(4-TriPhPorphyrinyl) = O=C(c1ccc(-c2c3nc(c(-c4ccccc4)c4ccc([nH]4)c(-c4ccccc4)c4nc(c(-c5ccccc5)c5ccc2[nH]5)C=C4)C=C3)cc1)*
Tests used:
Staphylococcus aureus [1] = assay: Drug uptake in methicillin-resistant Staphylococcus aureus ATCC BAA-44 at 1.5 uM incubated for 60 mins in dark followed by flow cytometry; format: ADME, organism-based; conditions: in vivo, 1 h
In short: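 Cells treated as for photoinactivation: 60 min dark incubation with PS, unwashed or after three PBS washings. Analysed by flow cytometry for cell-associated red fluorescence instead of being illuminated.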

Escherichia coli [2] = assay: Drug uptake in Escherichia coli ATCC 25922 at 5 uM incubated for 60 mins in dark followed by flow cytometry; format: ADME, organism-based; conditions: in vivo, 1 h
In short: (§1)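 Bacterial suspensions treated as for photoinactivation (5 μM, 60 min dark incubation at rt, either unwashed or washed three times with PBS) and then analysed for cell-associated red fluorescence by flow cytometry instead of being illuminated.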

Staphylococcus aureus [3] = assay: Antibacterial activity against methicillin-resistant Staphylococcus aureus ATCC BAA-44 assessed as cell death at 0.5 uM incubated for 15 to 120 mins in dark followed by blue light illumination post compound washout; format: functional, organism-based
In short: (§2)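 Overnight BHI-grown stationary-phase bacteria in PBS pH 7.3 at ~2 × 10⁷ cells/mL, dark-incubated with PS at rt. Then centrifuged at 10000g for 5 min and washed three times in PBS before blue light (390−460 nm, 15.2 mW/cm², 13.5 J/cm²). Survival measured as cfu from serial dilutions plated in duplicate on BHI agar.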

Staphylococcus aureus [4] = assay: Antibacterial activity against methicillin-resistant Staphylococcus aureus ATCC BAA-44 assessed as cell death at 0.5 uM incubated for 15 to 120 mins in dark followed by blue light illumination; format: functional, organism-based
In short: (§3)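 Stationary-phase bacteria grown overnight in BHI at 37 °C, washed twice and resuspended in PBS pH 7.3 at ~2 × 10⁷ cells/mL. Dark incubation with PS at rt, unbound PS left in. Blue light (390−460 nm) at 15.2 mW/cm², 13.5 J/cm². Survivors counted as cfu from serial 10-fold dilutions plated in duplicate on BHI agar, 37 °C overnight. Dark, light-only and untreated controls.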

Staphylococcus aureus [5] = assay: Antibacterial activity against methicillin-resistant Staphylococcus aureus ATCC BAA-44 assessed as cell death at 0.5 uM incubated for 60 mins in dark followed by blue light illumination post compound washout; format: functional, organism-based; in short: as §2
Staphylococcus aureus [6] = assay: Antibacterial activity against methicillin-resistant Staphylococcus aureus ATCC BAA-44 assessed as log reduction in cell survival at 0.5 uM incubated for 60 mins in dark followed by blue light illumination; format: functional; in short: as §3
Escherichia coli [7] = assay: Antibacterial activity against Escherichia coli ATCC 25922 assessed as cell death at 10 uM incubated for 15 to 120 mins in dark followed by blue light illumination; format: functional, organism-based
In short: (§4)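 Dark incubation with PS at rt, then illumination either directly or after three PBS washes (10000g, 5 min). Survival by 10-fold serial dilution, duplicate plating on BHI agar, overnight colony count at 37 °C; dark, light-only and peptide-only controls.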

Escherichia coli [8] = assay: Antibacterial activity against Escherichia coli ATCC 25922 assessed as cell death at 10 uM incubated for 15 to 120 mins in dark followed by blue light illumination post compound washout; format: functional, organism-based; in short: as §4
Escherichia coli [9] = assay: Antibacterial activity against Escherichia coli ATCC 25922 assessed as cell death at 1.5 to 15 uM incubated for 60 mins in dark followed by blue light illumination post compound washout; format: functional, organism-based; in short: as §4
Escherichia coli [10] = assay: Antibacterial activity against Escherichia coli ATCC 25922 assessed as cell death at 15 uM incubated for 60 mins in dark followed by blue light illumination relative to control; format: functional; in short: as §3
Escherichia coli [11] = assay: Antibacterial activity against Escherichia coli ATCC 25922 assessed as cell death after 60 mins in dark followed by blue light illumination; format: functional, organism-based; in short: as §4
Escherichia coli [12] = assay: Antibacterial activity against Escherichia coli ATCC 25922 assessed as cell death at 10 uM incubated for 60 mins in dark followed by blue light illumination post compound washout; format: functional, organism-based; in short: as §4
Staphylococcus aureus [13] = assay: Antibacterial activity against methicillin-resistant Staphylococcus aureus ATCC BAA-44 assessed as cell death at 0.5 uM incubated for 60 mins in dark followed by blue light illumination; format: functional, organism-based; in short: as §3
Staphylococcus aureus [14] = assay: Antibacterial activity against methicillin-resistant Staphylococcus aureus ATCC BAA-44 assessed as cell death at 50 to 500 nM incubated for 60 mins in dark followed by blue light illumination post compound washout; format: functional, organism-based; in short: as §2
Staphylococcus aureus [15] = assay: Antibacterial activity against methicillin-resistant Staphylococcus aureus ATCC BAA-44 assessed as cell death at 50 to 500 nM incubated for 60 mins in dark followed by blue light illumination; format: functional, organism-based; in short: as §3
Escherichia coli [16] = assay: Antibacterial activity against Escherichia coli ATCC 25922 assessed as cell death at 5 uM incubated for 15 to 120 mins in dark followed by blue light illumination; format: functional, organism-based; in short: as §3
Escherichia coli [17] = assay: Antibacterial activity against Escherichia coli ATCC 25922 assessed as cell death at 5 uM incubated for 15 to 120 mins in dark followed by blue light illumination post compound washout; format: functional, organism-based; in short: as §2
Escherichia coli [18] = assay: Antibacterial activity against Escherichia coli ATCC 25922 assessed as log reduction at 10 uM incubated for 60 mins in dark followed by blue light illumination post compound washout relative to control; format: functional, organism-based; in short: as §2
Escherichia coli [19] = assay: Antibacterial activity against Escherichia coli ATCC 25922 assessed as cell death at 5 to 10 uM incubated for 60 mins in dark followed by blue light illumination; format: functional, organism-based; in short: as §3
Escherichia coli [20] = assay: Drug uptake in Escherichia coli ATCC 25922 at 5 uM incubated for 60 mins in dark followed by flow cytometry post compound washout; format: ADME, organism-based; conditions: in vivo, 1 h; in short: as §1
Staphylococcus aureus [21] = assay: Antibacterial activity against methicillin-resistant Staphylococcus aureus ATCC BAA-44 assessed as cell death at 10 nM incubated for 15 to 120 mins in dark followed by blue light illumination post compound washout; format: functional, organism-based; in short: as §2
Staphylococcus aureus [22] = assay: Antibacterial activity against methicillin-resistant Staphylococcus aureus ATCC BAA-44 assessed as cell death at 10 nM incubated for 15 to 120 mins in dark followed by blue light illumination; format: functional, organism-based; in short: as §3
Staphylococcus aureus [23] = assay: Antibacterial activity against methicillin-resistant Staphylococcus aureus ATCC BAA-44 assessed as cell death at 10 uM incubated for 15 to 120 mins in dark followed by red light illumination; format: functional, organism-based
In short: (§5)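 Cells incubated with PS in the dark at rt in PBS pH 7.3 (~2 × 10⁷ cells/mL), unbound PS not removed. Red light (600−750 nm) delivered from above at 40 mW/cm², total 36 J/cm². Viability read as cfu after 10-fold serial dilution, duplicate plating on BHI agar, overnight at 37 °C.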

Staphylococcus aureus [24] = assay: Antibacterial activity against methicillin-resistant Staphylococcus aureus ATCC BAA-44 assessed as cell death at 10 uM incubated for 15 to 120 mins in dark followed by red light illumination post compound washout; format: functional, organism-based
In short: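 After dark incubation with PS in PBS at rt, cells pelleted at 10000g for 5 min and washed three times with PBS. Red light (600−750 nm, 40 mW/cm², 36 J/cm²). Surviving cfu counted on BHI agar plated in duplicate.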

Staphylococcus aureus [25] = assay: Antibacterial activity against methicillin-resistant Staphylococcus aureus ATCC BAA-44 assessed as cell death at 1.5 to 15 uM incubated for 60 mins in dark followed by red light illumination; format: functional, organism-based; in short: as §5
Escherichia coli [26] = assay: Antibacterial activity against Escherichia coli ATCC 25922 assessed as cell death after 60 mins in dark followed by red light illumination; format: functional, organism-based; in short: as §4

| SMILES | Drug uptake (Staphylococcus aureus [1]) | Drug uptake (Escherichia coli [2]) | Activity (Staphylococcus aureus [3]) | Activity (Staphylococcus aureus [4]) | Activity (Staphylococcus aureus [5]) | FC (Staphylococcus aureus [6]) | Activity (Escherichia coli [7]) | Activity (Escherichia coli [8]) | Activity (Escherichia coli [9]) | fold change (FC) (Escherichia coli [10]) | Activity (Escherichia coli [11]) | Activity (Staphylococcus aureus [13]) | Activity (Staphylococcus aureus [14]) | Activity (Staphylococcus aureus [15]) | other results |
| --- | --- | --- | --- | --- | --- | --- | --- | --- | --- | --- | --- | --- | --- | --- | --- |
| CC(C)C[C@H](NC(=O)[C@H](CCCNC(=N)N)NC(=O)[C@@H]1CCCN1C(=O)[C@H](Cc1cnc[nH]1)NC(=O)[C@@H]1CCCN1C(=O)[C@@H]1CCCN1C(=O)[C@H](CCCNC(=N)N)NC(=O)[C@@H]1CCCN1C(=O)CNC(=O)c1ccc(-c2c3nc(c(-c4ccccc4)c4ccc([nH]4)c(-c4ccccc4)c4nc(c(-c5ccccc5)c5ccc2[nH]5)C=C4)C=C3)cc1)C(=O)O ({Benzoyl(4-TriPhPorphyrinyl)}-GPRPPHPRL-OH) | Active | Active | Active | Active | Active | 3 | Active | Active | Active | 4 | Dose-dependent effect | – | – | – | – |
| CC[C@H](C)[C@H](NC(=O)[C@H](Cc1ccc(O)cc1)NC(=O)[C@@H](NC(=O)[C@@H]1CCCN1C(=O)[C@H](CCCNC(=N)N)NC(=O)[C@H](CC(N)=O)NC(=O)[C@H](CC(N)=O)NC(=O)CNC(=O)c1ccc(-c2c3nc(c(-c4ccccc4)c4ccc([nH]4)c(-c4ccccc4)c4nc(c(-c5ccccc5)c5ccc2[nH]5)C=C4)C=C3)cc1)C(C)C)C(=O)N1CCC[C@H]1C(=O)N[C@@H](CCC(N)=O)C(=O)N1CCC[C@H]1C(=O)N[C@@H](CCCNC(=N)N)C(=O)N1CCC[C@H]1C(=O)N1CCC[C@H]1C(=O)N[C@@H](Cc1cnc[nH]1)C(=O)N1CCC[C@H]1C(=O)N[C@@H](CCCNC(=N)N)C(=O)N[C@@H](CC(C)C)C(=O)O ({Benzoyl(4-TriPhPorphyrinyl)}-GNNRPVYIPQPRPPHPRL-OH) | Active | Active | Active | Active | Active | 3 | Active | Active | Active | 4 | Dose-dependent effect | – | – | – | Activity (Escherichia coli [12]): Active |
| C[n+]1ccc(-c2c3nc(c(-c4cc[n+](C)cc4)c4ccc([nH]4)c(-c4ccc(C(=O)O)cc4)c4ccc([nH]4)c(-c4cc[n+](C)cc4)c4nc2C=C4)C=C3)cc1 | Not Active | Not Active | Active | Active | – | – | – | – | Active | – | Dose-dependent effect | Active | inactive | Active | Activity (Escherichia coli [16]): Active; Activity (Escherichia coli [17]): Active; Activity (Escherichia coli [18]): inactive; Activity (Escherichia coli [19]): Active |
| O=C(O)c1ccc(-c2c3nc(c(-c4ccccc4)c4ccc([nH]4)c(-c4ccccc4)c4nc(c(-c5ccccc5)c5ccc2[nH]5)C=C4)C=C3)cc1 | Active | Not Active | – | – | – | – | – | – | – | – | inactive | Active | Active | Active | Drug uptake (Escherichia coli [20]): Not Active; Activity (Staphylococcus aureus [21]): Active; Activity (Staphylococcus aureus [22]): Active |
| COC(=O)CCCC(=O)Nc1cc2[nH]c(cc2-c2ccccc2)c2nc(ccc3[nH]c(cc3-c3ccccc3)c3nc1C(c1ccccc1)=C3)C(c1ccccc1)=C2 | – | – | – | – | – | – | – | – | – | – | – | – | – | – | Activity (Staphylococcus aureus [23]): Active; Activity (Staphylococcus aureus [24]): Active; Activity (Staphylococcus aureus [25]): Active; Activity (Escherichia coli [26]): inactive |

From ChEMBL document CHEMBL2321660, “Synthesis, characterization, and photoinduced antibacterial activity of porphyrin-type photosensitizers conjugated to the antimicrobial peptide apidaecin 1b” (J Med Chem, 2013)
